The full list was thinned out, with hits kept by preference.
RORA inh = RORA (human) inhibition; AID 561; P35398; 65,000 compounds, 0.43% hits; inhibition, % at 10 µM; CHO-K1 Gal4-RORA LBD luciferase reporter, luminescence;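 active = inhibition above the mean of all tested compounds plus 3 SD, cut at about 52% in these data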;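 note: 0% = RORA-transfected cells with DMSO and 100% = mock-transfected cells lacking RORA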
Target sequence (P35398 whole entry, looked up, the tested form may be a part): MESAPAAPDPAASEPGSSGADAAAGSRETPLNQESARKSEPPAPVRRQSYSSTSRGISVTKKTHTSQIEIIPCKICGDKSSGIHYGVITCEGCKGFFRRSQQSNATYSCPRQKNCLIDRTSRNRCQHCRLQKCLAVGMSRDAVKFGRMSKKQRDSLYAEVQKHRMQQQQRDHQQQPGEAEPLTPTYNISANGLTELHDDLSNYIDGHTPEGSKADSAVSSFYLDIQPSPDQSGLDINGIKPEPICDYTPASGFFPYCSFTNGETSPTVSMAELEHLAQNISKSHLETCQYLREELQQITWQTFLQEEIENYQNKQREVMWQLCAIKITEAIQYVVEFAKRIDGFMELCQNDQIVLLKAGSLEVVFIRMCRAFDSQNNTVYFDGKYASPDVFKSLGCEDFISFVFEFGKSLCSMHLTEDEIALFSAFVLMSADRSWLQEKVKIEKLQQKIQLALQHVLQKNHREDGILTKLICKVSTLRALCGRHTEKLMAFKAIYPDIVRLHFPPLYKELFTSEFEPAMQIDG
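Test system – CHO-K1 Gal4-RORA LBD luciferase reporter cells · Schedule – 20 h at 37 °C · Signal – luminescence from basal luciferase reporter expression · Measure – percent inhibition of basal reporter luminescence, control-normalized · Control set – -RORA mock-transfected DMSO wells 100%, +RORA DMSO wells 0%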
An asterisk follows results filed as active.

SMILES	RORA inh
CN(C)c1ccc(-c2nc3ccccc3n2C)cc1	62*
CCCCN(C)C(=O)C1CCC(=O)N(c2cc(OC)c(OC)c(OC)c2)C1c1ccc(OC)cc1 (stereo not drawn)	-10
Cc1cc(NC(=O)CSc2ncnc3ccccc23)no1	-3
c1c2c(cc3sc(N4CCOCC4)nc13)OCCO2	69*
COc1ccc(N/C=C2\CCOC2=O)cc1	30
CC1Cc2nc(SCC(=O)OCc3ccccc3)n(C)c(=O)c2S1 (stereo not drawn)	9
CC(=O)c1ccc(N2CCN(CCC#N)CC2)c(F)c1	16
O=C(c1ccccc1)C(CCC(CN1CCOCC1)C(=O)c1ccccc1)CN1CCOCC1 (stereo not drawn)	56*
NC(=O)C1(N2CCCCC2)CCN(C(=O)Nc2ccccc2C(F)(F)F)CC1	-1
CCn1c(-c2ccc(N(C)C)cc2)nc2ccccc21	-88
CCC(=O)Nc1ccc(C(=O)Nc2ccc3c(c2)OCO3)cc1	-31
CC1CC(C)CN(C(=O)CSc2nnc(-c3ccc(Cl)s3)o2)C1 (stereo not drawn)	-10
COCC(C)NC(=O)CCS(=O)(=O)c1nc(-c2ccc(OC)cc2)cc(C(F)(F)F)n1 (stereo not drawn)	17
COc1cc2c(cc1OC)C(C)N(C(=O)c1cc3ccccc3o1)CC2 (stereo not drawn)	64*
CCOc1ccccc1Nc1ncnc2ccccc12	-14
CCCC(C(=O)NCc1ccc(OC)cc1)N(Cc1ccco1)C(=O)c1snc(C(N)=O)c1N (stereo not drawn)	-24
Cc1ccccc1NC(=O)N1CCCC(c2nc(-c3ccc(C(C)C)cc3)no2)C1 (stereo not drawn)	54*
OC(CCN1CCOCC1)(c1ccc(Cl)cc1)C1CCCCC1 (stereo not drawn)	7
COC(=O)c1cccc(NC(=O)Cn2nnc3ccccc32)c1	13
O=C(Nc1ncnc2c1ncn2C1OC(COC(=O)c2ccccc2)C(F)C1O)c1ccccc1 (stereo not drawn)	8
COc1ccc(NC(=O)C(c2ccc(C)cc2)N(C)C(=O)c2cnccn2)cc1 (stereo not drawn)	-1
O=C(Nc1ccccc1)Nc1cccc2cccnc12	-86
CCC(=O)NCCCCNC(=O)CC	6
c1ccc(CNc2ncnc3ccccc23)cc1	56*
Cc1nc(N2CCC3(CC2)OCCO3)c2nnn(Cc3ccccc3F)c2n1	-2
SMILES	RORA inh
CS(=O)(=O)c1nc(-c2cccs2)cc(C(F)(F)F)n1	78*
CSc1cccc(NS(=O)(=O)c2cccc3nsnc23)c1	-16
Cc1cc(C)cc(-n2cc3c(=O)n(C)c(=O)n(C)c3c2)c1	-16
COc1nc(C)ccc1-c1noc(-c2ccccn2)n1	-61
CCCNc1nc2c(c(=O)n(C)c(=O)n2C)n1Cc1cccc(C)c1	55*
O=C1C2C3C=CC(C3)C2C(=O)N1c1ccc(-c2nc3ccccc3o2)cc1 (stereo not drawn)	-73
CCCNc1nc2c(c(=O)n(C)c(=O)n2C)n1CCc1ccccc1	17
COc1ccc(S(=O)(=O)NCCc2ccc(F)cc2)cc1	14
O=S(=O)(c1ccc2c(c1)C(=NO)c1cc(S(=O)(=O)N3CCCCC3)ccc1-2)N1CCCCC1	66*
CCCCNc1ncnc2c1cnn2-c1ccc(Cl)cc1	-109
COc1ccc(-n2c(C)nc3c(cnn3-c3ccc(C)c(C)c3)c2=O)cc1	-65
CCOc1ccc(NC(=O)C2CC(=O)N(C(C)C)C2)cc1 (stereo not drawn)	-6
O=C(NCc1cccnc1)C1CCN(S(=O)(=O)N2CCOCC2)CC1	1
CCOC(=O)c1cnc(SCC(=O)c2ccccc2)nc1N	-59
O=C(Nc1cccc(Br)c1)c1cc2ccccc2o1	-71
COC(=O)c1cccc(OC(N)=O)c1	-3
O=C(NCc1ccncc1)c1cccc(F)c1	6
N#Cc1c(NC(=O)COC(=O)C2CC3C=CC2C3)oc(-c2ccccc2)c1-c1ccccc1 (stereo not drawn)	12
CCN1CCN(C(=O)C2c3cc(OC)c(OC)cc3C(=O)N(C)C2c2ccc(SC)cc2)CC1 (stereo not drawn)	5
N#Cc1c(NC(=O)CSc2ncnc3sccc23)oc(-c2ccco2)c1-c1ccco1	0
CSc1ncccc1C(=O)OCc1ccccc1F	-89
CC1CCN(c2ccc(C(=O)O)cc2N)CC1	14
CCOc1ccc(-c2nc(CSCC(=O)NCc3ccco3)c(C)o2)cc1	94*
O=C(CN1CCC(n2nnc3ccccc32)CC1)NCc1cccs1	8
COc1ccc(NC(=O)c2cc(-c3ccc(C)o3)nc3ccccc23)cc1OC	-53
COc1ccc(-c2cc(=O)n(-c3nc4ccccc4[nH]3)[nH]2)cc1	8
Cc1ccc(CS(=O)(=O)CCC(=O)NCCCN2CCCC2=O)cc1	-3
CCc1nnc2c3cnn(-c4ccc(C)c(C)c4)c3ncn12	-57
O=S(=O)(NC1CCCCCC1)c1cccc2cccnc12	17
CC1CCN(C(=O)C(NS(=O)(=O)c2cccc3nsnc23)c2ccccc2)CC1 (stereo not drawn)	8
